Assay results as given in ChEMBL document CHEMBL3046209, “Semisynthesis and quantitative structure-activity relationship (QSAR) study of novel aromatic esters of 4'-demethyl-4-deoxypodophyllotoxin as insecticidal agents” (2009).

Tests used:
Format in all cases: functional
Mythimna separata [1] = assay: In vivo insecticidal activity against pre-third-instar larval stage of Mythimna separata (Oriental armyworm) in corn leaves assessed as corrected mortality rate at 1 mg/ml treated for 3 secs before larval infestation measured after 12 days by leaf-dipping method; conditions: 288 h
Outline: (§1)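 Leaf-dip assay: fresh corn leaves dipped 3 s in 1 mg/mL compound in acetone, then air-dried; acetone-only leaves served as control. Groups of 10 pre-third-instar larvae per dish fed treated leaves, replaced when consumed. After 48 h all dishes switched to untreated fresh leaves until adult emergence. Held at 25 ± 2 °C, RH 65–80%, 12 h/12 h light/dark. Corrected mortality scored.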

Mythimna separata [2] = assay: In vivo insecticidal activity against pre-third-instar larval stage of Mythimna separata (Oriental armyworm) in corn leaves assessed as corrected mortality rate at 1 mg/ml treated for 3 secs before larval infestation measured after 36 days by leaf-dipping method; conditions: 864 h; outline: as §1
Mythimna separata [3] = assay: In vivo insecticidal activity against pre-third-instar larval stage of Mythimna separata (Oriental armyworm) in corn leaves assessed as corrected mortality rate at 1 mg/ml treated for 3 secs before larval infestation measured after 24 days by leaf-dipping method; conditions: 576 h; outline: as §1

Row | Structure (SMILES) | mortality at 1000 µg/mL (Mythimna separata [1]) [%] | mortality at 1000 µg/mL (Mythimna separata [2]) [%] | mortality at 1000 µg/mL (Mythimna separata [3]) [%]
1 | COc1cc([C@@H]2c3cc4c(cc3C[C@H]3COC(=O)[C@@H]32)OCO4)cc(OC)c1OC(=O)c1ccncc1 | 14.2 | 59.2 | 21.4
2 | COc1cc([C@@H]2c3cc4c(cc3C[C@H]3COC(=O)[C@@H]32)OCO4)cc(OC)c1OC(=O)c1ccccc1 | 28.5 | 48.1 | 42.8
3 | COc1cc([C@@H]2c3cc4c(cc3C[C@H]3COC(=O)[C@@H]32)OCO4)cc(OC)c1OC(=O)CCCc1c[nH]c2ccccc12 | 10.7 | 40.7 | 14.2
4 | COc1cc([C@@H]2c3cc4c(cc3C[C@H]3COC(=O)[C@@H]32)OCO4)cc(OC)c1OC(=O)c1ccc(Cl)cc1 | 0 | 29.6 | 14.2
5 | COc1cc([C@@H]2c3cc4c(cc3C[C@H]3COC(=O)[C@@H]32)OCO4)cc(OC)c1OC(=O)c1cccnc1 | 3.5 | 62.9 | 10.7
6 | COc1cc([C@@H]2c3cc4c(cc3C[C@H]3COC(=O)[C@@H]32)OCO4)cc(OC)c1OC(=O)c1ccccc1Cl | 17.8 | 37 | 25
7 | COc1cc([C@@H]2c3cc4c(cc3C[C@H]3COC(=O)[C@@H]32)OCO4)cc(OC)c1OC(=O)c1cccc(C)c1 | 17.8 | 40.7 | 25
8 | COc1ccc(C(=O)Oc2c(OC)cc([C@@H]3c4cc5c(cc4C[C@H]4COC(=O)[C@@H]43)OCO5)cc2OC)cc1 | 3.5 | 25.9 | 21.4
9 | COc1cc([C@@H]2c3cc4c(cc3C[C@H]3COC(=O)[C@@H]32)OCO4)cc(OC)c1OC(=O)c1ccc([N+](=O)[O-])cc1 | 7.1 | 40.7 | 17.8
10 | COc1cc([C@@H]2c3cc4c(cc3C[C@H]3COC(=O)[C@@H]32)OCO4)cc(OC)c1OC(=O)/C=C/c1ccccc1 | 10.7 | 48.1 | 17.8
11 | COc1cc([C@@H]2c3cc4c(cc3C[C@H]3COC(=O)[C@@H]32)OCO4)cc(OC)c1OC(=O)c1cccc([N+](=O)[O-])c1 | 3.5 | 51.8 | 14.2
12 | COc1cc([C@@H]2c3cc4c(cc3C[C@H]3COC(=O)[C@@H]32)OCO4)cc(OC)c1OC(=O)c1cc([N+](=O)[O-])cc([N+](=O)[O-])c1 | 14.2 | 22.2 | 25
13 | CC(=O)O[C@@H]1C[C@H](O)[C@@]23CO[C@@H](O)[C@]1(C)[C@@H]2C[C@@H](O)[C@]1(C)[C@@H]3C(=O)[C@H](OC(C)=O)[C@@]2(C)[C@H](c3ccoc3)C[C@H]3O[C@]321 [TOOSENDANIN] | 21.4 | 40.7 | 35.7
14 | COc1cc([C@@H]2c3cc4c(cc3C[C@H]3COC(=O)[C@@H]32)OCO4)cc(OC)c1OC(=O)c1ccc(C)cc1 | 7.1 | 33.3 | 17.8
15 | COc1cc([C@@H]2c3cc4c(cc3C[C@H]3COC(=O)[C@@H]32)OCO4)cc(OC)c1OC(=O)Cc1cccc2ccccc12 | 7.1 | 37 | 17.8
16 | COc1cc([C@@H]2c3cc4c(cc3C[C@H]3COC(=O)[C@@H]32)OCO4)cc(OC)c1OC(=O)Cc1ccccc1 | 10.7 | 29.6 | 25
